Measurements published in ChEMBL document CHEMBL1125695, “Potential anti-AIDS drugs. Lipophilic, adenosine deaminase-activated prodrugs” (J Med Chem, 1991).
One block for each compound: values may come before it.

Experiments:
[1] = Partition coefficient (logP); format: physicochemical; conditions: octanol/water
Procedure, shortened: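 Microscale shake-flask method: compound from DMSO stock into 1.0 mL octanol-saturated 0.01 M potassium phosphate pH 7.0, then mixed with 1.0 mL buffer-saturated n-octanol at 24–26 °C. Stood 15 min, phases centrifuged, each analysed by HPLC. P is the octanol/buffer peak-area ratio; mean ± SD of three independent determinations.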

[2] = Kinetic parameter Vmax at pH 7.4 and 37 degree Centigrade; format: ADME
Procedure, shortened: (§1)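 Calf intestinal mucosa adenosine deaminase with dideoxynucleoside substrates in 0.01 M Tris pH 7.4 at 37 °C. Aliquots quenched with cold 2 μM 2'-deoxycoformycin, ultrafiltered, and substrate loss followed by reversed-phase HPLC (CH3CN in pH 7.0 phosphate). Relative rates taken at 50 μM substrate with 0.7 unit/mL enzyme, referenced to ddA = 100.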

[3] = Kinetic parameter relative rate measured at 50 uM at pH 7.4 and 37 degree Centigrade; format: ADME; conditions: pH 7.4, 50 µM; procedure, shortened: as §1
[4] = Anti-HIV activity (% toxicity) in ATH-8 cells at 5 uM in presence of 2'-deoxycoformycin at 10 uM; format: cell-based; conditions: human, ath-8, 5 µM
Procedure, shortened: (§2)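 CD4+ ATH8 cells (200 000) exposed 1 h to cell-free HIV-1/IIIB, 43 TCID50 (1087 for one analogue), resuspended in 2 mL IL-2 medium with 15% fetal calf serum, cultured at 37 °C in 5% CO2 with or without compound; dCF alone 5 μM. Day 8 viable cells counted by dye exclusion. % protection and % toxicity computed versus infected-untreated and uninfected-untreated cells; ≤0 given as 0%. Minimum two separate experiments; representative test reported.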

[5] = Anti-HIV activity (% toxicity) in ATH-8 cells at 5 uM in absence of 2'-deoxycoformycin at 10 uM; format: cell-based; conditions: human, ath-8, 5 µM; procedure, shortened: as §2
[6] = Anti-HIV activity (% protection) in ATH-8 cells at 5 uM in presence of 2'-deoxycoformycin at 10 uM; format: functional, Homo sapiens; procedure, shortened: as §2
[7] = Anti-HIV activity (% protection) in ATH-8 cells at 5 uM in absence of 2'-deoxycoformycin at 10 uM; format: functional, Homo sapiens; procedure, shortened: as §2
[8] = Anti-HIV activity (% toxicity) in ATH-8 cells at 5 uM in absence of 2'-deoxycoformycin at 20 uM; format: cell-based; conditions: human, ath-8, 5 µM; procedure, shortened: as §2
[9] = Anti-HIV activity (% toxicity) in ATH-8 cells at 5 uM in absence of 2'-deoxycoformycin at 50 uM; format: cell-based; conditions: human, ath-8, 5 µM; procedure, shortened: as §2
[10] = Anti-HIV activity (% toxicity) in ATH-8 cells at 5 uM in presence of 2'-deoxycoformycin at 0 uM; format: cell-based; conditions: human, ath-8, 5 µM; procedure, shortened: as §2
[11] = Anti-HIV activity (% toxicity) in ATH-8 cells at 5 uM in presence of 2'-deoxycoformycin at 100 uM; format: cell-based; conditions: human, ath-8, 5 µM; procedure, shortened: as §2
[12] = Anti-HIV activity (% toxicity) in ATH-8 cells at 5 uM in presence of 2'-deoxycoformycin at 20 uM; format: cell-based; conditions: human, ath-8, 5 µM; procedure, shortened: as §2
[13] = Anti-HIV activity (% toxicity) in ATH-8 cells at 5 uM in presence of 2'-deoxycoformycin at 50 uM; format: cell-based; conditions: human, ath-8, 5 µM; procedure, shortened: as §2
[14] = Anti-HIV activity (% toxicity) in ATH-8 cells at 5 uM in absence of 2'-deoxycoformycin at 0 uM; format: cell-based; conditions: human, ath-8, 5 µM; procedure, shortened: as §2
[15] = Anti-HIV activity (% toxicity) in ATH-8 cells at 5 uM in absence of 2'-deoxycoformycin at 100 uM; format: cell-based; conditions: human, ath-8, 5 µM; procedure, shortened: as §2
[16] = Anti-HIV activity (% protection) in ATH-8 cells at 5 uM in absence of 2'-deoxycoformycin at 100 uM; format: functional, Homo sapiens; procedure, shortened: as §2
[17] = Anti-HIV activity (% protection) in ATH-8 cells at 5 uM in absence of 2'-deoxycoformycin at 20 uM; format: functional, Homo sapiens; procedure, shortened: as §2
[18] = Anti-HIV activity (% protection) in ATH-8 cells at 5 uM in absence of 2'-deoxycoformycin at 50 uM; format: functional, Homo sapiens; procedure, shortened: as §2
[19] = Anti-HIV activity (% protection) in ATH-8 cells at 5 uM in presence of 2'-deoxycoformycin at 0 uM; format: functional, Homo sapiens; procedure, shortened: as §2
[20] = Anti-HIV activity (% protection) in ATH-8 cells at 5 uM in presence of 2'-deoxycoformycin at 100 uM; format: functional, Homo sapiens; procedure, shortened: as §2
[21] = Anti-HIV activity (% protection) in ATH-8 cells at 5 uM in presence of 2'-deoxycoformycin at 20 uM; format: functional, Homo sapiens; procedure, shortened: as §2
[22] = Anti-HIV activity (% protection) in ATH-8 cells at 5 uM in presence of 2'-deoxycoformycin at 50 uM; format: functional, Homo sapiens; procedure, shortened: as §2
[23] = Anti-HIV activity (% protection) in ATH-8 cells at 5 uM in absence of 2'-deoxycoformycin at 0 uM; format: functional, Homo sapiens; procedure, shortened: as §2
[24] = Anti-HIV activity (% toxicity) in ATH-8 cells at 5 uM in absence of 2'-deoxycoformycin at 5 uM; format: cell-based; conditions: human, ath-8, 5 µM; procedure, shortened: as §2
[25] = Anti-HIV activity (% toxicity) in ATH-8 cells at 5 uM in presence of 2'-deoxycoformycin at 5 uM; format: cell-based; conditions: human, ath-8, 5 µM; procedure, shortened: as §2
[26] = Anti-HIV activity (% protection) in ATH-8 cells at 5 uM in absence of 2''-deoxycoformycin at 5 uM; format: functional, Homo sapiens; procedure, shortened: as §2
[27] = Anti-HIV activity (% protection) in ATH-8 cells at 5 uM in presence of 2'-deoxycoformycin at 5 uM; format: functional, Homo sapiens; procedure, shortened: as §2
[28] = (§3) Anti-HIV activity (% toxicity) in ATH-8 cells at 5 uM; format: cell-based; conditions: human, ath-8, 5 µM; procedure, shortened: as §2
[29] = (§4) Anti-HIV activity (%toxicity) in ATH-8 cells at 5 uM; format: cell-based; conditions: human, ath-8, 5 µM; procedure, shortened: as §2
[30] = as §4; format: cell-based; conditions: human, ath-8, 5 µM; procedure, shortened: as §2; remark: listed apart in the source
[31] = as §4; format: cell-based; conditions: human, ath-8, 5 µM; procedure, shortened: as §2; remark: listed apart in the source
[32] = Anti-HIV activity (%protection) in ATH-8 cells at 5 uM in absence of 2''-deoxycoformycin at 20 uM; format: functional, Homo sapiens; procedure, shortened: as §2
[33] = Anti-HIV activity (%protection) in ATH-8 cells at 5 uM in absence of 2''-deoxycoformycin at 0 uM; format: functional, Homo sapiens; procedure, shortened: as §2
[34] = Anti-HIV activity (%protection) in ATH-8 cells at 5 uM in absence of 2''-deoxycoformycin at 100 uM; format: functional, Homo sapiens; procedure, shortened: as §2
[35] = Anti-HIV activity (%protection) in ATH-8 cells at 5 uM in absence of 2''-deoxycoformycin at 50 uM; format: functional, Homo sapiens; procedure, shortened: as §2
[36] = Anti-HIV activity (%protection) in ATH-8 cells at 5 uM in absence of 2'-deoxycoformycin at 5 uM; format: functional, Homo sapiens; procedure, shortened: as §2
[37] = as §3; format: cell-based; conditions: human, ath-8, 5 µM; procedure, shortened: as §2; remark: listed apart in the source
[38] = (§5) Anti-HIV activity in ATH-8 cells at 5 uM in absence of 2''-deoxycoformycin at 20 uM; format: cell-based; conditions: human, ath-8, 5 µM; procedure, shortened: as §2
[39] = as §5; format: functional, Homo sapiens; procedure, shortened: as §2

Compound: Nc1ncnc2c1ncn2[C@H]1CC[C@@H](CO)O1
logP [1]: -0.29 | Vmax [2]: 1.32 µmol/min/unit | Relative rate [3]: 100 | Toxicity [4]: 22% | Toxicity [5]: 0% | Protection [6]: 86% | Protection [7]: 100%

Compound: Cc1nc2c(N)ncnc2n1C1OC(CO)CC1F (configuration not stated)
logP [1]: 0.1

Compound: OCC1CC(F)C(n2cnc3cncnc32)O1 (configuration not stated)
logP [1]: -0.4

Compound: Nc1c2ncn(C3OC(CO)CC3F)c2nc[n+]1[O-] (configuration not stated)
logP [1]: -1.38

Compound: O=C(Nc1ncnc2c1ncn2C1OC(CO)CC1F)c1ccccc1 (configuration not stated)
logP [1]: 0.73 | Toxicity [28]: 8% | Toxicity [29]: 0% | Toxicity [30]: 0% | Toxicity [31]: 0% | Protection [32]: 30% | Protection [33]: 0% | Protection [34]: 21% | Protection [35]: 29% | Protection [36]: 8% | Toxicity [37]: 2%

Compound: O=c1[nH]cnc2c1ncn2[C@H]1CC[C@@H](CO)O1 [DIDANOSINE]
Toxicity [38]: 0% | Protection [39]: 100%

Compound: Nc1ccn([C@H]2CC[C@@H](CO)O2)c(=O)n1 [ZALCITABINE]
logP [1]: -1.33

Compound: Cc1cn([C@H]2C[C@H](N=[N+]=[N-])[C@@H](CO)O2)c(=O)[nH]c1=O [ZIDOVUDINE]
logP [1]: 0.05

Now from value to compound, other results behind:

logP [1]: 0.64
Compound: CNc1nc(C)nc2c1ncn2[C@@H]1O[C@H](CO)C[C@@H]1F

logP [1]: 0.12
Compound: Cc1nc(N)c2ncn([C@@H]3O[C@H](CO)C[C@@H]3F)c2n1

logP [1]: 0.32 | Vmax [2]: 0.026 µmol/min/unit | Relative rate [3]: 0.06
Compound: OCC1CC(F)C(n2cnc3c(Cl)ncnc32)O1 (configuration not stated)
Toxicity [8]: 26% | Toxicity [9]: 46% | Toxicity [10]: 14% | Toxicity [4]: 49% | Toxicity [11]: 72% | Toxicity [12]: 58% | Toxicity [13]: 56% | Toxicity [14]: 0% | Toxicity [5]: 5% | Toxicity [15]: 52% | Protection [16]: 35% | Protection [17]: 57% | Protection [18]: 53% | Protection [19]: 3% | Protection [6]: 15% | Protection [20]: 17% | Protection [21]: 11% | Protection [22]: 14% | Protection [23]: 0% | Protection [7]: 48%

logP [1]: 0.27 | Vmax [2]: 0.00055 µmol/min/unit | Relative rate [3]: 0.04
Compound: CNc1ncnc2c1ncn2C1OC(CO)CC1F (configuration not stated)
Toxicity [8]: 0% | Toxicity [24]: 0% | Toxicity [9]: 6% | Toxicity [10]: 11% | Toxicity [4]: 7% | Toxicity [11]: 70% | Toxicity [12]: 0% | Toxicity [25]: 3% | Toxicity [13]: 46% | Toxicity [14]: 0% | Toxicity [5]: 0% | Toxicity [15]: 44% | Protection [16]: 27% | Protection [17]: 32% | Protection [18]: 37% | Protection [26]: 13% | Protection [19]: 0% | Protection [6]: 2% | Protection [20]: 0% | Protection [21]: 0% | Protection [27]: 1% | Protection [22]: 0% | Protection [23]: 0% | Protection [7]: 24%

logP [1]: -1.21
Compound: OCC1CC(F)C(n2cnc3c(O)ncnc32)O1 (configuration not stated)

Vmax [2]: 0.23 µmol/min/unit | Relative rate [3]: 6
Compound: Nc1ncnc2c1ncn2[C@@H]1O[C@H](CO)C[C@@H]1F [LODENOSINE]
Toxicity [8]: 0% | Toxicity [9]: 0% | Toxicity [10]: 11% | Toxicity [12]: 17% | Toxicity [13]: 54% | Toxicity [14]: 0% | Protection [17]: 70% | Protection [18]: 84% | Protection [19]: 0% | Protection [21]: 68% | Protection [22]: 48% | Protection [23]: 0%
